Measurements published in ChEMBL document CHEMBL3779815, “Synthesis of newer 1,2,3-triazole linked chalcone and flavone hybrid compounds and evaluation of their antimicrobial and cytotoxic activities” (Eur J Med Chem, 2016).
≈ marks a conversion by molar mass, not a printed value.

Assays:
Staphylococcus aureus = test: Antibacterial activity against Staphylococcus aureus […] after 18 to 24 hrs by micro-dilution method; assay type: functional
Enterococcus faecalis = test: Antibacterial activity against Enterococcus faecalis ATCC 29212 after 18 to 24 hrs by micro-dilution assay; assay type: functional
Escherichia coli = test: Antibacterial activity against Escherichia coli ATCC 35218 after 18 to 24 hrs by micro-dilution method; assay type: functional
Pseudomonas aeruginosa = test: Antibacterial activity against Pseudomonas aeruginosa […] after 18 to 24 hrs by micro-dilution method; assay type: functional
Shigella boydii = test: Antibacterial activity against Shigella boydii clinical isolate after 18 to 24 hrs by micro-dilution method; assay type: functional
Klebsiella pneumoniae = test: Antibacterial activity against Klebsiella pneumoniae ATCC 27736 after 18 to 24 hrs by micro-dilution method; assay type: functional
Candida albicans [1] = test: Antifungal activity against Candida albicans ATCC 90028 after 18 to 24 hrs by micro-dilution method; assay type: functional
Outline: (§1)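 Microdilution MIC run as the antibacterial protocol but on Sabouraud dextrose […] pH 7.3±0.2; compounds 100 to 0.78 μg/mL in twofold steps; saline-prepared inocula 1-2 × 10⁷ cfu/mL, 0.01 mL added; 37 °C aerobic, 18-24 h; MIC read as lowest concentration without visible growth or turbidity; fluconazole reference.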

Candida albicans [2] = test: Antifungal activity against Candida albicans clinical isolate after 18 to 24 hrs by micro-dilution method; assay type: functional; outline: as §1
Candida tropicalis = test: Antifungal activity against Candida tropicalis ATCC 750 after 18 to 24 hrs by micro-dilution method; assay type: functional; outline: as §1
Candida parapsilosis = test: Antifungal activity against Candida parapsilosis ATCC 22019 after 18 to 24 hrs by micro-dilution method; assay type: functional; details: Lodderomyces parapsilosis; outline: as §1
Cryptococcus neoformans = test: Antifungal activity against Cryptococcus neoformans clinical isolate after 18 to 24 hrs by micro-dilution method; assay type: functional; outline: as §1
Arthrodermataceae = test: Antifungal activity against Dermatophyte clinical isolate after 18 to 24 hrs by micro-dilution method; assay type: functional; outline: as §1
Aspergillus niger = test: Antifungal activity against Aspergillus niger clinical isolate after 18 to 24 hrs by micro-dilution method; assay type: functional; outline: as §1
Aspergillus fumigatus = test: Antifungal activity against Aspergillus fumigatus clinical isolate after 18 to 24 hrs by micro-dilution method; assay type: functional; outline: as §1
Plasmodium falciparum = test: Antimalarial activity against erythrocytic stage of chloroquine sensitive Plasmodium falciparum 3D7 assessed as inhibition of parasitemia after 48 hrs by Giemsa staining based microscopic analysis; assay type: functional, organism-based; details: 3D7, 48 h
Outline: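 Asynchronous culture on human O⁺ erythrocytes, 1-1.5% parasitemia, 4% hematocrit, RPMI-1640 with HEPES, NaHCO₃, glutamine, gentamycin, Albumax II; drug 0.10-100 μg/mL, 48 h, 37 °C, medium changed at 24 h; triplicate wells; Giemsa thin smears, about 4,000 erythrocytes counted at 1,000X; % parasitemia inhibition versus control gives IC50.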

[3] = Cytotoxicity against human HuH7 cells after 72 hrs by MTT assay; assay type: cell-based, Huh-7
Outline: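 Huh-7 cells, 4 × 10³/well in DMEM with 10% FBS and penicillin-streptomycin-glutamine; eight 2-fold dilutions 100-0.78 μg/mL, 72 h; MTT added 2-4 h, then isopropanol/Triton X-100/HCl solubilization 2 h dark, RT; absorbance 570 nm; CC50 as mean of at least two experiments in duplicate.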

Compound	MIC (Staphylococcus aureus) [µg/mL]	MIC (Enterococcus faecalis) [µg/mL]	MIC (Escherichia coli) [µg/mL]	MIC (Pseudomonas aeruginosa) [µg/mL]	MIC (Shigella boydii) [µg/mL]	MIC (Klebsiella pneumoniae) [µg/mL]	MIC (Candida albicans [1]) [µg/mL]	MIC (Candida albicans [2]) [µg/mL]	MIC (Candida tropicalis) [µg/mL]	MIC (Candida parapsilosis) [µg/mL]	MIC (Cryptococcus neoformans) [µg/mL]	MIC (Arthrodermataceae) [µg/mL]	MIC (Aspergillus niger) [µg/mL]	MIC (Aspergillus fumigatus) [µg/mL]	IC50 (Plasmodium falciparum) [µg/mL]	CC50 at 72 h [3] [µg/mL]
COc1cc(O)c(C(=O)/C=C/c2ccc(OCc3cn(-c4ccc(F)c(Cl)c4)nn3)c(OCc3cn(-c4ccc(F)c(Cl)c4)nn3)c2)c(OC)c1	> 100	100 (≈ 136 µM)	> 100	> 100	100 (≈ 136 µM)	> 100	> 100	> 100	> 100	> 100	> 100	> 100	> 100	> 100	10.9 (≈ 14.8 µM)	> 100
COc1cc(OC)c2c(=O)cc(-c3ccc(OCc4cn(-c5ccc(F)cc5F)nn4)c(OCc4cn(-c5ccc(F)cc5F)nn4)c3)oc2c1	> 100	100 (≈ 143 µM)	> 100	> 100	> 100	> 100	50 (≈ 71.4 µM)	> 100	> 100	100 (≈ 143 µM)	> 100	> 100	> 100	> 100	9.25 (≈ 13.2 µM)	> 100
COc1cc(O)c(C(=O)/C=C/c2ccc(OCc3cn(-c4ccc(F)c(Cl)c4)nn3)c(OC)c2)c(OC)c1	> 100	50 (≈ 92.6 µM)	50 (≈ 92.6 µM)	100 (≈ 185 µM)	25 (≈ 46.3 µM)	> 100	> 100	> 100	> 100	> 100	> 100	> 100	100 (≈ 185 µM)	> 100	2.74 (≈ 5.07 µM)	> 100
COc1cc(O)c(C(=O)/C=C/c2ccc(OCc3cn(-c4ccc(Cl)cc4)nn3)c(OCc3cn(-c4ccc(Cl)cc4)nn3)c2)c(OC)c1	> 100	> 100	100 (≈ 143 µM)	> 100	> 100	100 (≈ 143 µM)	> 100	> 100	> 100	> 100	> 100	> 100	> 100	> 100	12.8 (≈ 18.2 µM)	> 100
COc1cc(O)c(C(=O)/C=C/c2ccc(OC)c(OCc3cn(-c4ccc(F)cc4Cl)nn3)c2)c(OC)c1	100 (≈ 185 µM)	> 100	> 100	> 100	> 100	> 100	> 100	> 100	> 100	> 100	> 100	> 100	> 100	> 100	4.92 (≈ 9.11 µM)	> 100
COc1cc(OC)c2c(=O)cc(-c3ccc(OCc4cn(-c5ccccc5Cl)nn4)c(OCc4cn(-c5ccccc5Cl)nn4)c3)oc2c1	> 100	> 100	> 100	> 100	> 100	> 100	12.5 (≈ 17.9 µM)	12.5 (≈ 17.9 µM)	12.5 (≈ 17.9 µM)	12.5 (≈ 17.9 µM)	6.25 (≈ 8.96 µM)	12.5 (≈ 17.9 µM)	12.5 (≈ 17.9 µM)	12.5 (≈ 17.9 µM)	8.98 (≈ 12.9 µM)	> 100

Compounds with a lower MIC (Staphylococcus aureus), results first:

MIC (Staphylococcus aureus) [µg/mL]	MIC (Enterococcus faecalis) [µg/mL]	MIC (Escherichia coli) [µg/mL]	MIC (Pseudomonas aeruginosa) [µg/mL]	MIC (Shigella boydii) [µg/mL]	MIC (Klebsiella pneumoniae) [µg/mL]	MIC (Candida albicans [1]) [µg/mL]	MIC (Candida albicans [2]) [µg/mL]	MIC (Candida tropicalis) [µg/mL]	MIC (Candida parapsilosis) [µg/mL]	MIC (Cryptococcus neoformans) [µg/mL]	MIC (Arthrodermataceae) [µg/mL]	MIC (Aspergillus niger) [µg/mL]	MIC (Aspergillus fumigatus) [µg/mL]	IC50 (Plasmodium falciparum) [µg/mL]	Compound	CC50 at 72 h [3] [µg/mL]
12.5 (≈ 23.9 µM)	6.25 (≈ 12 µM)	6.25 (≈ 12 µM)	12.5 (≈ 23.9 µM)	6.25 (≈ 12 µM)	25 (≈ 47.9 µM)	> 100	> 100	> 100	> 100	> 100	> 100	> 100	> 100	6.78 (≈ 13 µM)	COc1cc(O)c(C(=O)/C=C/c2ccc(OCc3cn(-c4ccccc4Cl)nn3)c(OC)c2)c(OC)c1	> 100
12.5 (≈ 23.9 µM)	12.5 (≈ 23.9 µM)	6.25 (≈ 11.9 µM)	12.5 (≈ 23.9 µM)	6.25 (≈ 11.9 µM)	12.5 (≈ 23.9 µM)	> 100	50 (≈ 95.5 µM)	> 100	25 (≈ 47.8 µM)	50 (≈ 95.5 µM)	> 100	> 100	> 100	3.58 (≈ 6.84 µM)	COc1cc(O)c(C(=O)/C=C/c2ccc(OCc3cn(-c4ccc(F)cc4F)nn3)c(OC)c2)c(OC)c1	> 100
12.5 (≈ 17.8 µM)	6.25 (≈ 8.9 µM)	6.25 (≈ 8.9 µM)	12.5 (≈ 17.8 µM)	6.25 (≈ 8.9 µM)	12.5 (≈ 17.8 µM)	6.25 (≈ 8.9 µM)	6.25 (≈ 8.9 µM)	12.5 (≈ 17.8 µM)	12.5 (≈ 17.8 µM)	6.25 (≈ 8.9 µM)	12.5 (≈ 17.8 µM)	25 (≈ 35.6 µM)	25 (≈ 35.6 µM)	8.86 (≈ 12.6 µM)	COc1cc(O)c(C(=O)/C=C/c2ccc(OCc3cn(-c4ccc(F)cc4F)nn3)c(OCc3cn(-c4ccc(F)cc4F)nn3)c2)c(OC)c1	> 100
